In ChEMBL document CHEMBL3588803, “Design, synthesis and pharmacology of 1,1-bistrifluoromethylcarbinol derivatives as liver X receptor β-selective agonists” (Bioorg Med Chem Lett, 2015):
pEC50: −log10 of the molar value.

What was measured:
[1] = target: T1, Oxysterols receptor LXR-beta (Homo sapiens, UniProt P55055); test: Agonist activity at LXRbeta (unknown origin)
T1 sequence (P55055 whole entry): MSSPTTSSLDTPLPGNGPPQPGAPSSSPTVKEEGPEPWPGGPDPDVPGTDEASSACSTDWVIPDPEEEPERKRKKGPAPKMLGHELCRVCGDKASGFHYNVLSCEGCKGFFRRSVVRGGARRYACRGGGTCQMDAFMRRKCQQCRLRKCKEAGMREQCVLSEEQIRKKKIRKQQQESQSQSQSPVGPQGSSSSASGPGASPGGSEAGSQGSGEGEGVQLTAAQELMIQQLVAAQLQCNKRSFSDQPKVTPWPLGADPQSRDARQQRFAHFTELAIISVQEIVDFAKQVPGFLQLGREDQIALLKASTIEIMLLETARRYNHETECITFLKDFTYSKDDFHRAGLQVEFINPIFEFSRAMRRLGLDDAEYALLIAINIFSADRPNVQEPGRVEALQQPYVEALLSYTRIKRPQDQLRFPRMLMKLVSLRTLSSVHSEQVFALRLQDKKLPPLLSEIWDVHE

Hamster [2] = test: Hypolipidemic effect in Bio F1B hamster fed with high fat and cholesterol diet assessed as lipid-accumulation area in aortic arch at 10 mg/kg, po relative to control; assay type: functional, Cricetinae
Hamster [3] = test: Increase in ABCG8 gene expression in Bio F1B hamster intestine at 10 mg/kg, po; assay type: functional, Cricetinae
Hamster [4] = test: Effect in lipid profiles in Bio F1B hamster fed with high fat and cholesterol diet assessed as triglyceride level at 10 mg/kg, po relative to control; assay type: organism-based; conditions: cricetinae, in vivo
Hamster [5] = test: Increase in ABCA1 gene expression in Bio F1B hamster intestine at 10 mg/kg, po; assay type: functional, Cricetinae
Hamster [6] = test: Increase in ABCA1 gene expression in Bio F1B hamster peripheral blood at 10 mg/kg, po; assay type: functional, Cricetinae
Hamster [7] = test: Hypolipidemic effect in Bio F1B hamster fed with high fat and cholesterol diet assessed as LDL-cholesterol level at 10 mg/kg, po relative to control; assay type: functional, Cricetinae
Hamster [8] = test: Increase in ABCG5 gene expression in Bio F1B hamster intestine at 10 mg/kg, po; assay type: functional, Cricetinae
Hamster [9] = test: Hypolipidemic effect in Bio F1B hamster fed with high fat and cholesterol diet assessed as HDL-cholesterol level at 10 mg/kg, po relative to control; assay type: functional, Cricetinae
Hamster [10] = test: Hypolipidemic effect in Bio F1B hamster fed with high fat and cholesterol diet assessed as total cholesterol level at 10 mg/kg, po relative to control; assay type: functional, Cricetinae
[11] = target: T2, Oxysterols receptor LXR-beta (Homo sapiens) (UniProt P55055); test: Agonist activity at LXRbeta (unknown origin) expressed in CHOK1 cells incubated for 24 hrs by GAL4-responsive luciferase reporter gene assay relative to 10 uM T0901317; assay type: cell-based; conditions: CHO-K1
T2 sequence (whole entry): T1 sequence (P55055 whole entry)
In short: (§1)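 The GAL4-LXR LBD luciferase reporter was run in CHO-K1 cells. Cells were seeded at 20,000/well in HAM-F12 with 10% immobilized FBS and antibiotics for 24 h, then exposed to compound at 0.01, 0.1, 1, 10 and 30 µM for 24 h, with a Bright-Glo luminescence read-out. Values are means of two independent experiments.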

[12] = target: T3, Oxysterols receptor LXR-alpha (Homo sapiens) (UniProt Q13133); test: Agonist activity at LXRalpha (unknown origin) expressed in CHOK1 cells incubated for 24 hrs by GAL4-responsive luciferase reporter gene assay relative to 10 uM T0901317; assay type: cell-based; conditions: CHO-K1; in short: as §1
T3 sequence (whole entry): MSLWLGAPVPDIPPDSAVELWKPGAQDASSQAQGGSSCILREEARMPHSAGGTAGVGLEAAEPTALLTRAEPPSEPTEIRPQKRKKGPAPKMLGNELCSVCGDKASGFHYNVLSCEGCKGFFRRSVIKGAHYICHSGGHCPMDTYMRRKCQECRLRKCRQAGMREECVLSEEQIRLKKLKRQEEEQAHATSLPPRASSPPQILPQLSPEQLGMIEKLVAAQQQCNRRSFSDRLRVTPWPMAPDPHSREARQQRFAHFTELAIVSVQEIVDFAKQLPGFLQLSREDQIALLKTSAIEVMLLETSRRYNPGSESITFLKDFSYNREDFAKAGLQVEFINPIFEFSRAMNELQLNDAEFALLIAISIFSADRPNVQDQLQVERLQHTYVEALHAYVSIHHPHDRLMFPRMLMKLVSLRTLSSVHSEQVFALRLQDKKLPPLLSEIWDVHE

[13] = target: T1, Oxysterols receptor LXR-beta; test: Agonist activity at LXRbeta (unknown origin) expressed in CHOK1 cells incubated for 24 hrs by GAL4-responsive luciferase reporter gene assay; assay type: cell-based, CHO-K1
In short: (§2)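 CHO-K1 cells carrying the GAL4-responsive pG5luc reporter and a GAL4-LXR LBD construct were seeded at 20,000 cells/well in HAM-F12 with 10% immobilized fetal bovine serum, penicillin G and streptomycin, at 37 °C and 5% CO2. After 24 h, compound was added at 0.01–30 µM for a further 24 h. Luminescence was read with Bright-Glo substrate. EC50 is the mean of two independent experiments.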

[14] = target: T4, Oxysterols receptor LXR-alpha (Homo sapiens, UniProt Q13133); test: Agonist activity at LXRalpha (unknown origin) expressed in CHOK1 cells incubated for 24 hrs by GAL4-responsive luciferase reporter gene assay; assay type: cell-based, CHO-K1; in short: as §2
T4 sequence (Q13133 whole entry): T3 sequence (whole entry)

[15] = Clearance in human hepatic microsomes; assay type: ADME; conditions: liver microsomes, read-out: CLH
[16] = Clearance in mouse hepatic microsomes; assay type: ADME; conditions: liver microsomes, read-out: CLH
[17] = Clearance in hamster hepatic microsomes; assay type: ADME; conditions: cricetinae, liver microsomes; read-out: CLH
Syrian golden hamster = test: Drug level in CE-2 chow diet-fed golden Syrian hamster treated with 100 mg/kg, po 3-(4-(4-(1,1,1,3,3,3-Hexafluoro-2-hydroxypropan-2-yl)-2,6-di-n-propylphenoxy)-butyl)-5-(4-(1-methylethoxy)phenyl)-5-methylimidazolidine-2,4-dione assessed as compound formation after 0.5 to 24 hrs by HPLC-LC-MS/MS method; assay type: ADME, organism-based, Mesocricetus auratus; conditions: in vivo

Row | Emax [11] [%] | Emax [12] [%] | pEC50 [13] | pEC50 [14] | Compound | further results
1 |  |  |  |  | O=C(O)Cc1cccc(OCCCN(Cc2cccc(C(F)(F)F)c2Cl)CC(c2ccccc2)c2ccccc2)c1 | pEC50 [1]: 6.40
2 |  |  |  |  | O=S(=O)(c1ccccc1)N(CC(F)(F)F)c1ccc(C(O)(C(F)(F)F)C(F)(F)F)cc1 [T091317] | Activity (Hamster [2]): 40%; fold change (FC) (Hamster [3]): 1.4; Activity (Hamster [4]): 251%; fold change (FC) (Hamster [5]): 3.4; fold change (FC) (Hamster [6]): 1.3; Activity (Hamster [7]): 75%; fold change (FC) (Hamster [8]): 1.5; Activity (Hamster [9]): 76%; Activity (Hamster [10]): 124%
3 | 118 | 118 | 6.15 | 6.22 | CCCc1cc(C(O)(C(F)(F)F)C(F)(F)F)cc(CCC)c1OCCCCN1C(=O)NC(CC)(c2ccc3c(c2)OCO3)C1=O (centres undefined) | 
4 | 118 | 54 | 6.30 | 5.77 | CCCc1cc(C(O)(C(F)(F)F)C(F)(F)F)ccc1OCCCCN1C(=O)NC(C)(c2ccc3c(c2)OCO3)C1=O (centres undefined) | microsomal CLint [15]: 31 µL/min/mg; microsomal CLint [16]: 73 µL/min/mg; microsomal CLint [17]: 351 µL/min/mg
5 | 101 | 89 | 7.00 | 6.40 | CCCc1cc(C(O)(C(F)(F)F)C(F)(F)F)cc(CCC)c1OCCCCN1C(=O)NC(C)(c2ccc3c(c2)OCO3)C1=O (centres undefined) | 
6 | 172 | 72 | 6.15 | 5.82 | CCCc1cc(C(O)(C(F)(F)F)C(F)(F)F)ccc1OCCCCN1C(=O)NC(CC)(c2ccc3c(c2)OCO3)C1=O (centres undefined) | 
7 | 72 | 42 | 5.89 | 5.64 | CCCc1cc(C(O)(C(F)(F)F)C(F)(F)F)ccc1OCCCCN1C(=O)NC(CCC)(c2ccc3c(c2)OCO3)C1=O (centres undefined) | 
8 |  |  |  |  | CCCc1cc(C(O)(C(F)(F)F)C(F)(F)F)cc(CCC)c1OCCCC(=O)O | Drug metabolism (Syrian golden hamster): metabolite_detected
